Data taken from ChEMBL document CHEMBL5705890, “Antitumor activity of an allosteric inhibitor of centromere-associated protein-E” (Proc Natl Acad Sci U S A, 2010).

Tests used:
[1] = biological target: Centromere-associated protein E (Homo sapiens, UniProt Q02224); assay: Binding affinity to wild-type human CENP-E assessed as inhibition constant
Outline: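 CENP-E motor domain (residues 2–340, C-terminal 6-his, from E. coli BL21(DE3)) run in MT-stimulated ATPase with 500 μM ATP, 5 μM paclitaxel-stabilized MT, 1 nM enzyme in PEM25 buffer, pH 6.8. Apparent Ki taken from the concentration-response curves with explicit correction for enzyme concentration.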

786-0 = assay: Anticancer activity against human 786-0 cells assessed as cell growth inhibition measured after 72 hrs by DAPI staining based analysis; assay type: functional
Outline: (§1)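 Cells were seeded and, after 24 h, DNA content was read as T0. Cells were then exposed to varying drug concentrations for a further 72 h (T72). Fixed cells were DAPI-stained and DNA content measured by automated imaging. T72 values were normalized to T0. GI50 is the concentration giving 50% growth inhibition between T0 and Ymax, obtained by curve fitting.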

A 172 = assay: Anticancer activity against human A-172 cells assessed as cell growth inhibition measured after 72 hrs by DAPI staining based analysis; assay type: functional; outline: as §1
A2780 = assay: Anticancer activity against human A2780 cells assessed as cell growth inhibition measured after 72 hrs by DAPI staining based analysis; assay type: functional; outline: as §1
A549 = assay: Anticancer activity against human A549 cells assessed as cell growth inhibition measured after 72 hrs by DAPI staining based analysis; assay type: functional; outline: as §1
BT-20 [2] = assay: Anticancer activity against human BT-20 cells assessed as cell growth inhibition measured after 72 hrs by DAPI staining based analysis; assay type: functional
Outline: (§2)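 Cells were seeded, and DNA content at 24 h after seeding (T0) was read by imaging of fixed, DAPI-stained cells. Cells were then exposed to a range of drug concentrations for a further 72 h (T72) and DNA content was read again. T72 values were normalized to T0, and GI50 was taken from curve fits as the concentration giving 50% growth inhibition relative to T0 and Ymax.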

Capan-2 = assay: Anticancer activity against human Capan-2 cells assessed as cell growth inhibition measured after 72 hrs by DAPI staining based analysis; assay type: functional
Outline: (§3)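 Cells seeded, DAPI-stained DNA content of fixed cells read by imaging 24 h after seeding (T0), and again after a further 72 h exposure to a range of drug concentrations (T72). T72 values were normalized to T0. Curve fits gave the concentration producing 50% growth inhibition relative to T0 and Ymax (GI50).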

CGTH-W-1 = assay: Anticancer activity against human CGTH-W-1 cells assessed as cell growth inhibition measured after 72 hrs by DAPI staining based analysis; assay type: functional; outline: as §2
DoTc2-4510 = assay: Anticancer activity against human DoTc2-4510 cells assessed as cell growth inhibition measured after 72 hrs by DAPI staining based analysis; assay type: functional; outline: as §3
HCC 2998 = assay: Anticancer activity against human HCC 2998 cells assessed as cell growth inhibition measured after 72 hrs by DAPI staining based analysis; assay type: functional; outline: as §3
HT-1080 = assay: Anticancer activity against human HT-1080 cells assessed as cell growth inhibition measured after 72 hrs by DAPI staining based analysis; assay type: functional
[3] = Anticancer activity against human KHOS-240S cells assessed as cell growth inhibition measured after 72 hrs by DAPI staining based analysis; assay type: functional
MX1 [4] = assay: Anticancer activity against human MX1 cells assessed as cell growth inhibition measured after 72 hrs by DAPI staining based analysis; assay type: functional
RL95-2 = assay: Anticancer activity against human RL95-2 cells assessed as cell growth inhibition measured after 72 hrs by DAPI staining based analysis; assay type: functional
SiHa = assay: Anticancer activity against human SiHa cells assessed as cell growth inhibition measured after 72 hrs by DAPI staining based analysis; assay type: functional
SNB-75 [5] = assay: Anticancer activity against human SNB-75 cells assessed as cell growth inhibition measured after 72 hrs by DAPI staining based analysis; assay type: functional
SNU-423 = assay: Anticancer activity against human SNU-423 cells assessed as cell growth inhibition measured after 72 hrs by DAPI staining based analysis; assay type: functional
SW1088 = assay: Anticancer activity against human SW1088 cells assessed as cell growth inhibition measured after 72 hrs by DAPI staining based analysis; assay type: functional
SW1463 = assay: Anticancer activity against human SW1463 cells assessed as cell growth inhibition measured after 72 hrs by DAPI staining based analysis; assay type: functional
SW1783 [6] = assay: Anticancer activity against human SW1783 cells assessed as cell growth inhibition measured after 72 hrs by DAPI staining based analysis; assay type: functional
SW-403 = assay: Anticancer activity against human SW403 cells assessed as cell growth inhibition measured after 72 hrs by DAPI staining based analysis; assay type: functional
[7] = Anticancer activity against human SW579 cells assessed as cell growth inhibition measured after 72 hrs by DAPI staining based analysis; assay type: functional
T-24 = assay: Anticancer activity against human T24 cells assessed as cell growth inhibition measured after 72 hrs by DAPI staining based analysis; assay type: functional
Y79 = assay: Anticancer activity against human Y79 cells assessed as cell growth inhibition measured after 72 hrs by DAPI staining based analysis; assay type: functional
A101D = assay: Anticancer activity against human A101D cells assessed as cell doubling measured for 72 hrs by DAPI staining based analysis; assay type: functional
ACHN = assay: Anticancer activity against human ACHN cells assessed as cell doubling measured for 72 hrs by DAPI staining based analysis; assay type: functional
BC-3 = assay: Anticancer activity against human BC-3 cells assessed as cell doubling measured for 72 hrs by DAPI staining based analysis; assay type: functional
BFTC-905 = assay: Anticancer activity against human BFTC-905 cells assessed as cell doubling measured for 72 hrs by DAPI staining based analysis; assay type: functional
BT-20 [8] = assay: Anticancer activity against human BT-20 cells assessed as cell doubling measured for 72 hrs by DAPI staining based analysis; assay type: functional
DLD-1 = assay: Anticancer activity against human DLD-1 cells assessed as cell doubling measured for 72 hrs by DAPI staining based analysis; assay type: functional
HuP-T4 = assay: Anticancer activity against human HuP-T4 cells assessed as cell doubling measured for 72 hrs by DAPI staining based analysis; assay type: functional
NCI-H526 = assay: Anticancer activity against human NCI-H526 cells assessed as cell doubling measured for 72 hrs by DAPI staining based analysis; assay type: functional
NCI-H82 = assay: Anticancer activity against human NCI-H82 cells assessed as cell doubling measured for 72 hrs by DAPI staining based analysis; assay type: functional
SCaBER = assay: Anticancer activity against human SCaBER cells assessed as cell doubling measured for 72 hrs by DAPI staining based analysis; assay type: functional
SK-OV-3 = assay: Anticancer activity against human SK-OV-3 cells assessed as cell doubling measured for 72 hrs by DAPI staining based analysis; assay type: functional
SNB-75 [9] = assay: Anticancer activity against human SNB-75 cells assessed as cell doubling measured for 72 hrs by DAPI staining based analysis; assay type: functional
SW1783 [10] = assay: Anticancer activity against human SW1783 cells assessed as cell doubling measured for 72 hrs by DAPI staining based analysis; assay type: functional
MCF7 = assay: Antitumor activity against human MCF7 cells in xenograft model assessed as difference between median time to endpoint time of treated versus control group at 62.5 mg/kg; assay type: functional
MX1 [11] = assay: Antitumor activity against human MX1 cells in xenograft model assessed as tumor growth delay at 125 mg/kg relative to control; assay type: functional

Sequence of Centromere-associated protein E (Q02224 whole entry, the tested form may be a part): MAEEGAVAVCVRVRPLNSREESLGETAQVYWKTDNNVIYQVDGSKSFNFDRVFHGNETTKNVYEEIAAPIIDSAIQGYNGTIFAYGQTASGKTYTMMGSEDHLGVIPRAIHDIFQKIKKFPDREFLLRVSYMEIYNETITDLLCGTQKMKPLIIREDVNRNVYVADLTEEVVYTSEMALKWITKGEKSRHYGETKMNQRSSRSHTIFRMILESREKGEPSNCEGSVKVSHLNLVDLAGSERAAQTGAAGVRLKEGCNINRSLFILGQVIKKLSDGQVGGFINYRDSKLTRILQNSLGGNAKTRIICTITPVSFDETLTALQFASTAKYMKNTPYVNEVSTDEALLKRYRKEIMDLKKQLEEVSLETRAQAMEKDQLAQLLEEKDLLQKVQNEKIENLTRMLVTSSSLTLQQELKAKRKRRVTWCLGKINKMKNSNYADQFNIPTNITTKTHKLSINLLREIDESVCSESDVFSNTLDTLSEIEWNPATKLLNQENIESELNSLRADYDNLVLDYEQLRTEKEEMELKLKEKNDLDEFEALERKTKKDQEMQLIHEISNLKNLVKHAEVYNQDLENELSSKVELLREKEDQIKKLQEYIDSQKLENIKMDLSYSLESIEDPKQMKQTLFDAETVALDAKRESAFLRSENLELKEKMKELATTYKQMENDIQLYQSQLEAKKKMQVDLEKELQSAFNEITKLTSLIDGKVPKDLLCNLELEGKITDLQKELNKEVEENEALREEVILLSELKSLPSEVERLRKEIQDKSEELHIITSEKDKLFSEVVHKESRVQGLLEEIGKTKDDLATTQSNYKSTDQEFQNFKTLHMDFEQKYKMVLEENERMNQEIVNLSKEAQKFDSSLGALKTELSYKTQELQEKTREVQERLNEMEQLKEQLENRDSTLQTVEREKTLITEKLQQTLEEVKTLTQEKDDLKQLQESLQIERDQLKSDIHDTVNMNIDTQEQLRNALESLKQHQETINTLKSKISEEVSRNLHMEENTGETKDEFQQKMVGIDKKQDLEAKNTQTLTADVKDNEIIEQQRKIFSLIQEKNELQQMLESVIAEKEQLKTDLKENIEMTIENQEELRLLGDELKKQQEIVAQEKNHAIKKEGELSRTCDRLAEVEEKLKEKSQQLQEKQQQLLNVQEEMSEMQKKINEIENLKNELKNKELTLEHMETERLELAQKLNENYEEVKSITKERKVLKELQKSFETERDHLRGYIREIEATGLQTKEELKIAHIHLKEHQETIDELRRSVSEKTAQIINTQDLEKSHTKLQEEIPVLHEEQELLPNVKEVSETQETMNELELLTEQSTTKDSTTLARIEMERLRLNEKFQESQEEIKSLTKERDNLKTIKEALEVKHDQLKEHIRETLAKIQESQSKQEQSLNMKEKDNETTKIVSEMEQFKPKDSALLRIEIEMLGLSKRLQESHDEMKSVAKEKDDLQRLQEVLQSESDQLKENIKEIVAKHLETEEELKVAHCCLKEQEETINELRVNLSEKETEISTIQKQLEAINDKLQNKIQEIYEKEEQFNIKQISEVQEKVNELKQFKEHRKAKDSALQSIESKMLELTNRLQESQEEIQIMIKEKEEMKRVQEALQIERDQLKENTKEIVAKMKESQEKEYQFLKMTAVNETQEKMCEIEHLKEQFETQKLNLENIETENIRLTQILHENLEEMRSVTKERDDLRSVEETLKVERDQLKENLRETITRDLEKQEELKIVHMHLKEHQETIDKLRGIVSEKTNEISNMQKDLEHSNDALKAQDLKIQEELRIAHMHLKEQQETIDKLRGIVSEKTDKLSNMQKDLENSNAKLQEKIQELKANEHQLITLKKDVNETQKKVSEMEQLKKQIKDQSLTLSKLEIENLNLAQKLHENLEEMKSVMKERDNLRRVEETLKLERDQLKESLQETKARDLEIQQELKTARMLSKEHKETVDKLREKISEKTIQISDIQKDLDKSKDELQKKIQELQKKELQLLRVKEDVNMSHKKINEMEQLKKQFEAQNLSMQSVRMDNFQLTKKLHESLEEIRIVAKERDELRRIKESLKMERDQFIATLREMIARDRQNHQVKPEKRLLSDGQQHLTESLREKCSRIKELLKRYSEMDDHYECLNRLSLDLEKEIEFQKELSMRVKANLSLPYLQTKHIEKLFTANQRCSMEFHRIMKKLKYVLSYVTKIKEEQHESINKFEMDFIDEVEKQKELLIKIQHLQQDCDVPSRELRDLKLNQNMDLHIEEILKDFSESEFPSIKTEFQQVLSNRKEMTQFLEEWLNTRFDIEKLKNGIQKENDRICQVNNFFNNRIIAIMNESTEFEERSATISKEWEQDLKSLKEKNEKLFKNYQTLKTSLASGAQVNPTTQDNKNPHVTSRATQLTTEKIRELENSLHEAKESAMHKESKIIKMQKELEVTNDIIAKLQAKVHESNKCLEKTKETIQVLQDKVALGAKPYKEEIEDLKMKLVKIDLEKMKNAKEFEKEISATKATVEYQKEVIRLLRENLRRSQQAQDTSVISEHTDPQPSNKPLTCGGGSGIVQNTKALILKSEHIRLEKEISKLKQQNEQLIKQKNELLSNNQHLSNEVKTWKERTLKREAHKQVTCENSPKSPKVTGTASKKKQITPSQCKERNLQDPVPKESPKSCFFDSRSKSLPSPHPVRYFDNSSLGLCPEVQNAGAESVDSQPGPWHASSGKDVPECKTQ

Ki [1]: 3.2 nM
GI50 (786-0): 45 nM
GI50 (A2780): 13 nM
GI50 (A549): 21 nM
GI50 (BT-20 [2]): 32 nM
GI50 (HCC 2998): 29 nM
GI50 (HT-1080): 24 nM
GI50 (SNU-423): 34 nM
GI50 (SW1088): 32 nM
GI50 (SW1463): 31 nM
GI50 (SW1783 [6]): 34 nM
GI50 (SW-403): 24 nM
SMILES: CC(C)Oc1ccc(C(=O)N[C@H](CNC(=O)CN(C)C)Cc2ccc(-c3cn4cccc([C@H](C)O)c4n3)cc2)cc1Cl [GSK-923295A]
GI50 (A 172): 27 nM
GI50 (Capan-2): 119 nM
GI50 (CGTH-W-1): 30 nM
GI50 (DoTc2-4510): 33 nM
GI50 [3]: 37 nM
GI50 (MX1 [4]): 30 nM
GI50 (RL95-2): 49 nM
GI50 (SiHa): 29 nM
GI50 (SNB-75 [5]): 26 nM
GI50 [7]: 26 nM
GI50 (T-24): 45 nM
GI50 (Y79): 70 nM
Activity (A101D): 1.36
Activity (ACHN): 2.51
Activity (BC-3): 2.65
Activity (BFTC-905): 3.49
Activity (BT-20 [8]): 4.17
Activity (DLD-1): 4.11
Activity (HuP-T4): 1.09
Activity (NCI-H526): 1.49
Activity (NCI-H82): 2
Activity (SCaBER): 2.86
Activity (SK-OV-3): 1.72
Activity (SNB-75 [9]): 1.37
Activity (SW1783 [10]): 1.47
Time (MCF7): 5.4 days
Activity (MX1 [11]): 26%
